Test results as given in ChEMBL document CHEMBL1147062, “Therapeutic anticancer efficacy of a synthetic diazonamide analog in the absence of overt toxicity” (Proc Natl Acad Sci U S A, 2007).
Active and inactive are the calls of the source. The calls are words filed in the database; no cut-off is given here.

Tests used:
Mus musculus [1] = experiment: Toxicity in human HCT116 cells xenografted NCR nu/nu mouse assessed as decrease in neutrophil count in peripheral blood at 2 mg/kg, iv QD for 6 days relative to control; type: organism-based, HCT-116; parameters: dose 2 mg/kg, route intravenous; settings: in vivo, 144 h
Method in brief: (§1)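 NCR nu/nu mice received 10^7 HCT116 cells s.c. in the left flank 12 days before therapy. Dosing was i.v. qd × 6: 20 mg/kg in cremaphor:ethanol/5% dextrose, or 2 mg/kg vinblastine sulfate in 5% dextrose. Mice were weighed daily. On day 8, Gr1hi neutrophils in tail-vein blood and femoral marrow were counted by flow cytometry and compared with control by ANOVA and Dunnett's test.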

PC-3 [2] = experiment: Antitumor activity against human PC3 cells xenografted into NCR nu/nu mouse at 2.5 mg/kg, iv dosed in qdX6 schedule relative to control; type: functional
Method in brief: (§2)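 Nude mice received 10^7 PC3 cells s.c. in the left flank and were randomized at ≈250 mm3 into groups of six to seven. Dosing was i.v. daily for 6 consecutive days, in 0.2 ml cremaphor:ethanol (1:1) diluted in 5% dextrose. Tumors were measured by calipers as (length × width2)/2, and weight was tracked alongside.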

HCT-116 [3] = experiment: Antitumor activity against human HCT116 cells xenografted into NCR nu/nu mouse at 20 mg/kg, ip dosed in q2-3dX6 schedule relative to control; type: functional; settings: route intraperitoneal
Method in brief: (§3)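 NCR nu/nu mice given 7.5–10 × 10^6 tumor cells s.c. in the left flank. At ≈100–300 mm3 (5–10 days), mice were randomized into groups of 4–7. Compound was predissolved in 1:1 cremaphor:ethanol, then diluted into 5% dextrose. Dosed i.v. or i.p. in 0.2 ml on Monday, Wednesday and Friday for 2 weeks. Caliper measurements 2–3 times weekly; volume = (length × width2)/2.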

Mus musculus [4] = experiment: Toxicity in NCR nu/nu mouse neutropenia model assessed as severe flaking of skin at 20 mg/kg, iv QD for 6 days; type: organism-based; parameters: dose 20 mg/kg, route intravenous; settings: in vivo, 144 h
Method in brief: (§4)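 Non-tumor-bearing NCR nu/nu mice, four to five per group, got 20 mg/kg i.v. qd × 6 in cremaphor:ethanol/5% dextrose, or vehicle. They were weighed and observed daily and killed on day 8. Tail-vein blood and femoral marrow were lysed of erythrocytes, stained for Gr1 and analyzed by flow cytometry. Neutrophil counts were %Gr1hi × white cells per ml or per femur. Groups were compared with control by one-way ANOVA and Dunnett's test.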

PC-3 [5] = experiment: Antitumor activity against human PC3 cells xenografted into NCR nu/nu mouse at 20 mg/kg, iv dosed in qdX6 schedule relative to control; type: functional; method in brief: as §2
Mus musculus [6] = experiment: Toxicity in human HCT116 cells xenografted NCR nu/nu mouse assessed as decrease in neutrophil count in peripheral blood at 20 mg/kg, iv QD for 6 days relative to control; type: organism-based, HCT-116; parameters: dose 20 mg/kg, route intravenous; settings: in vivo, 144 h; method in brief: as §1
PC-3 [7] = experiment: Induction of histone H3 phosphorylation in human PC3 cells xenografted into NCR nu/nu mouse at 20 mg/kg, iv; type: functional, organism-based; parameters: dose 20 mg/kg
Method in brief: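 nu/nu mice carried 10^7 PC3 cells s.c. in the left flank. On day 8 they got one i.v. dose of 20 mg/kg or vehicle, two mice per group. Tumors were taken 12 h later, snap-frozen and homogenized in RIPA buffer with phosphatase and protease inhibitors. 100 µg protein was Western blotted for phospho-histone H3, with actin as control.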

[8] = Clearance in NCR nu/nu mouse plasma at 20 mg/kg, iv; type: ADME, organism-based; parameters: dose 20 mg/kg, route intravenous
Method in brief: (§5)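 Each NCR nu/nu mouse got one i.v. bolus of 20 mg/kg in 0.2 ml of 1:1 cremaphor:ethanol (10%) diluted in 5% dextrose. At set times mice were killed by CO2 overdose and bled by cardiac puncture into sodium citrate. Plasma was spun 10 min at 8,000 × g and frozen at −80°C. LC-MS used an internal standard and a spiked blank murine plasma standard curve. Parameters came from noncompartmental analysis.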

Mus musculus [9] = experiment: Toxicity in human HCT116 cells xenografted NCR nu/nu mouse assessed as loss of body weight at 20 mg/kg, iv QD for 6 days; type: organism-based, HCT-116; parameters: dose 20 mg/kg, route intravenous; settings: in vivo, 144 h; method in brief: as §1
[10] = AUC in NCR nu/nu mouse plasma at 20 mg/kg, iv; type: ADME, organism-based; parameters: dose 20 mg/kg, route intravenous; method in brief: as §5
Mus musculus [11] = experiment: Toxicity in human HCT116 cells xenografted NCR nu/nu mouse assessed as decrease in neutrophil count in bone marrow at 2 mg/kg, iv QD for 6 days relative to control; type: organism-based, HCT-116; parameters: dose 2 mg/kg, route intravenous; settings: in vivo, 144 h; method in brief: as §1
Mus musculus [12] = experiment: Toxicity in NCR nu/nu mouse neutropenia model assessed as decrease in neutrophil count in bone marrow at 20 mg/kg, iv QD for 6 days relative to control; type: organism-based; parameters: dose 20 mg/kg, route intravenous; settings: in vivo, 144 h; method in brief: as §4
Mus musculus [13] = experiment: Toxicity in NCR nu/nu mouse assessed as loss of body weight at 7.5 mg/kg, iv for 6 days; type: organism-based; parameters: dose 7.5 mg/kg, route intravenous; settings: in vivo, 144 h
Method in brief: (§6)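 Nude mice carried 10^7 PC3 cells s.c. in the left flank and were randomized into groups of six to seven when tumors reached ≈250 mm3. Mice were dosed at 20, 7.5 or 2.5 mg/kg for 6 consecutive days. Body weight was tracked against starting weight, including 2 days after the last dose.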

Mus musculus [14] = experiment: Toxicity in NCR nu/nu mouse neutropenia model assessed as loss of body weight at 20 mg/kg, iv QD for 6 days; type: organism-based; parameters: dose 20 mg/kg, route intravenous; settings: in vivo, 144 h; method in brief: as §4
HCT-116 [15] = experiment: Antitumor activity against human HCT116 cells xenografted into NCR nu/nu mouse at 5 mg/kg, iv dosed in q2-3dX6 schedule relative to control; type: functional; method in brief: as §3
Mus musculus [16] = experiment: Volume of distribution in NCR nu/nu mouse plasma at 20 mg/kg, iv; type: ADME, organism-based; parameters: dose 20 mg/kg, route intravenous; settings: in vivo; method in brief: as §5
Mus musculus [17] = experiment: Toxicity in human HCT116 cells xenografted NCR nu/nu mouse assessed as decrease in neutrophil count in bone marrow at 20 mg/kg, iv QD for 6 days relative to control; type: organism-based, HCT-116; parameters: dose 20 mg/kg, route intravenous; settings: in vivo, 144 h; method in brief: as §1
Mus musculus [18] = experiment: Toxicity in NCR nu/nu mouse neutropenia model assessed as decrease in neutrophil count in peripheral blood at 20 mg/kg, iv QD for 6 days relative to control; type: organism-based; parameters: dose 20 mg/kg, route intravenous; settings: in vivo, 144 h; method in brief: as §4
[19] = Terminal half life in NCR nu/nu mouse plasma at 20 mg/kg, iv; type: ADME, organism-based; parameters: dose 20 mg/kg, route intravenous; method in brief: as §5
[20] = Drug level in NCR nu/nu mouse plasma at 20 mg/kg, iv after 24 hrs; type: ADME, organism-based; parameters: dose 20 mg/kg, route intravenous; method in brief: as §5
Mus musculus [21] = experiment: Toxicity in NCR nu/nu mouse assessed as loss of body weight at 20 mg/kg, iv for 6 days; type: organism-based; parameters: dose 20 mg/kg, route intravenous; settings: in vivo, 144 h; method in brief: as §6
PC-3 [22] = experiment: Antitumor activity against human PC3 cells xenografted into NCR nu/nu mouse at 20 mg/kg, iv dosed in q2-3dX6 schedule relative to control; type: functional; method in brief: as §3
Mus musculus [23] = experiment: Toxicity in NCR nu/nu mouse assessed as loss of body weight at 2.5 mg/kg, iv for 6 days; type: organism-based; parameters: dose 2.5 mg/kg, route intravenous; settings: in vivo, 144 h; method in brief: as §6
PC-3 [24] = experiment: Antitumor activity against human PC3 cells xenografted into NCR nu/nu mouse at 7.5 mg/kg, iv dosed in qdX6 schedule relative to control; type: functional; method in brief: as §2
Mus musculus [25] = experiment: Toxicity in human HCT116 cells xenografted NCR nu/nu mouse assessed as loss of body weight iv QD for 6 days; settings: in vivo, 144 h
HCT-116 [26] = experiment: Antitumor activity against human HCT116 cells xenografted into NCR nu/nu mouse at 20 mg/kg, iv dosed in q2-3dX6 schedule relative to control; type: functional; method in brief: as §3
MDA-MB-435 [27] = experiment: Antitumor activity against human MDA-MB-435 cells xenografted into NCR nu/nu mouse at 20 mg/kg, ip dosed in q3-4dX4 schedule relative to control; type: functional; settings: route intraperitoneal
Method in brief: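 NCR nu/nu mice bearing s.c. left-flank xenografts (7.5–10 × 10^6 cells) were randomized at ≈100–300 mm3 into groups of 4–7. Dosing was i.p. in 0.2 ml, with cremaphor:ethanol (1:1) stock diluted in 5% dextrose. Body weight and caliper tumor size were recorded 2–3 times per week; volume = (length × width2)/2.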

HCT-116 [28] = experiment: Antitumor activity against human HCT116 cells xenografted into NCR nu/nu mouse at 5 mg/kg, ip dosed in q2-3dX6 schedule relative to control; type: functional; settings: route intraperitoneal; method in brief: as §3
HCT-116 [29] = experiment: Antitumor activity against human HCT116 cells xenografted into NCR nu/nu mouse at 0.45 mg/kg, ip dosed in q2-3dX6 schedule relative to control; type: functional; settings: route intraperitoneal
MDA-MB-435 [30] = experiment: Antitumor activity against human MDA-MB-435 cells xenografted into NCR nu/nu mouse at 0.7 mg/kg, ip dosed in q3-4dX4 schedule relative to control; type: functional; settings: route intraperitoneal

SMILES | Activity (Mus musculus [1]) | T/C (PC-3 [2]) | Activity (Mus musculus [4]) | LCK (PC-3 [5]) | T/C (PC-3 [5]) | Activity (Mus musculus [6]) | Activity (Mus musculus [9]) | Activity (Mus musculus [11]) | Activity (Mus musculus [12]) | Activity (Mus musculus [13]) | Activity (Mus musculus [14]) | Activity (Mus musculus [17]) | Activity (Mus musculus [18]) | Activity (Mus musculus [21]) | LCK (PC-3 [22]) | T/C (PC-3 [22]) | LCK (PC-3 [24]) | T/C (PC-3 [24]) | Activity (Mus musculus [25]) | LCK (HCT-116 [26]) | also measured
CC(C)[C@H](O)C(=O)N[C@@H]1C(=O)N[C@@H](C(C)C)c2nc3c(o2)C24c5ccc(cc5N[C@H]2Oc2ccc1cc24)-c1cccc2[nH]cc(c12)-c1cnc-3o1 (single isomer, unassigned) | Non-toxic | 31.4% | Non-toxic | 2.4 | 2.1% | Non-toxic | Non-toxic | Non-toxic | Non-toxic | <= 5% | Non-toxic | Non-toxic | Non-toxic | <= 5% | 3.4 | 0.3% | 1.6 | 3.9% | Non-toxic | 1.8 | LCK (HCT-116 [3]): 1; T/C (HCT-116 [3]): 9.3%; Activity (PC-3 [7]): Active; clearance [8]: 0.146 mL/min; AUC [10]: 50200 ng·h/mL; LCK (HCT-116 [15]): 0.5; T/C (HCT-116 [15]): 26.5%; Vd (Mus musculus [16]): 62.7 mL; half-life [19]: 4.96 h; concentration at 24 h [20]: 15 ng/mL; Activity (Mus musculus [23]): <= 5%; T/C (HCT-116 [26]): 0.2%; LCK (MDA-MB-435 [27]): 1; T/C (MDA-MB-435 [27]): 3.1%; LCK (HCT-116 [28]): 0.4; T/C (HCT-116 [28]): 41.9%
CC(=O)O[C@H]1C(=O)[C@@]2(C)[C@H]([C@H](OC(=O)c3ccccc3)[C@]3(O)C[C@H](OC(=O)[C@H](O)[C@@H](NC(=O)c4ccccc4)c4ccccc4)C(C)=C1C3(C)C)[C@]1(OC(C)=O)CO[C@@H]1C[C@@H]2O [PACLITAXEL] | Toxic | 49.2% | Toxic | 3.8 | 0.6% | Toxic | Toxic | Toxic | Toxic | 13% | 20% | Toxic | Toxic | > 20% | 3.4 | 0% | 1.5 | 6.1% | Toxic | 2.7 | LCK (PC-3 [2]): 0.3; T/C (HCT-116 [26]): 0.2%
CC[C@]1(O)C[C@@H]2CN(CCc3c([nH]c4ccccc34)[C@@](C(=O)OC)(c3cc4c(cc3OC)N(C)[C@H]3[C@@](O)(C(=O)OC)[C@H](OC(C)=O)[C@]5(CC)C=CCN6CC[C@]43[C@@H]65)C2)C1.O=S(=O)(O)O [VINBLASTINE SULFATE] | Toxic | – | – | – | – | Toxic | Toxic | Toxic | – | – | – | Toxic | – | – | – | – | – | – | Toxic | – | LCK (HCT-116 [29]): 0.2; T/C (HCT-116 [29]): 56%; LCK (MDA-MB-435 [30]): 0.2; T/C (MDA-MB-435 [30]): 41.1%
